{"source": "ChEMBL document CHEMBL1138395", "about": "“Adamantane sulfone and sulfonamide 11-beta-HSD1 Inhibitors” (Bioorg Med Chem Lett, 2007)", "key": {"[1]": {"test_system": "Mus musculus", "test": "Ex vivo inhibition of liver 11-beta-HSD1 in DIO mouse at 30 mg/kg, po after 7 hrs", "assay_type": "functional", "in_short": "(§1)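 DIO mice dosed orally at 30 mpk; animals killed 1, 7 and 16 h after the dose and liver, fat and brain taken. Ex vivo 11-β-HSD1 activity (cortisol levels) in tissue was measured and percent inhibition expressed relative to vehicle-dosed animals; means from two animals per point.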"}, "[2]": {"test": "Half life in monkey at 2.5 mg/kg, iv", "assay_type": "ADME, organism-based, Macaca mulatta", "set-up": "dose 2.5 mg/kg, route intravenous", "details": "rhesus monkey, in vivo"}, "[3]": {"test_system": "Mus musculus", "test": "Ex vivo inhibition of brain 11-beta-HSD1 in DIO mouse at 30 mg/kg, po after 7 hrs", "assay_type": "functional", "in_short": "as §1"}, "[4]": {"test": "Metabolic stability in monkey liver microsomes assessed as intrinsic clearance", "assay_type": "ADME, Macaca mulatta, Microsome", "details": "rhesus monkey", "in_short": "(§2)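 Intrinsic clearance (L/h/kg) determined from incubations with liver microsomes (mouse, monkey, human) or hepatocytes (mouse, monkey); values are means of three experiments.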"}, "[5]": {"test": "Volume of distribution at steady state in mouse at 10 mg/kg", "assay_type": "ADME, organism-based", "set-up": "dose 10 mg/kg", "details": "in vivo, read-out: Vdss"}, "[6]": {"test": "Metabolic stability in mouse liver microsomes assessed as compound remaining after 30 mins", "assay_type": "ADME, Microsome", "details": "read-out: Stability", "in_short": "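Test compound incubated with mouse liver microsomes for 30 min; percent of parent compound remaining afterward reported.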"}, "[7]": {"test_system": "Mus musculus", "test": "Ex vivo inhibition of liver 11-beta-HSD1 in DIO mouse at 30 mg/kg, po after 16 hrs", "assay_type": "functional", "in_short": "as §1"}, "[8]": {"test": "Metabolic stability in mouse hepatocytes assessed as intrinsic clearance", "assay_type": "ADME, cell-based, Liver, Hepatocyte", "in_short": "as §2"}, "[9]": {"test_system": "Mus musculus", "test": "Ex vivo inhibition of brain 11-beta-HSD1 in DIO mouse at 30 mg/kg, po after 1 hr", "assay_type": "functional", "in_short": "as §1"}, "[10]": {"test": "Metabolic stability in monkey hepatocytes assessed as intrinsic clearance", "assay_type": "ADME, cell-based, Macaca mulatta, Liver, Hepatocyte", "details": "rhesus monkey", "in_short": "as §2"}, "[11]": {"test": "Oral bioavailability in monkey at 2.5 mg/kg", "assay_type": "ADME, organism-based, Macaca mulatta", "details": "rhesus monkey, in vivo"}, "[12]": {"test": "Volume of distribution at terminal phase in mouse at 10 mg/kg", "assay_type": "ADME, organism-based", "set-up": "dose 10 mg/kg", "details": "in vivo, read-out: Vbeta"}, "[13]": {"test_system": "Mus musculus", "test": "Ex vivo inhibition of liver 11-beta-HSD1 in DIO mouse at 30 mg/kg, po after 1 hr", "assay_type": "functional", "in_short": "as §1"}, "[14]": {"test": "Oral bioavailability in mouse at 10 mg/kg", "assay_type": "ADME, organism-based", "details": "in vivo"}, "[15]": {"test": "Metabolic stability in human liver microsomes assessed as intrinsic clearance", "assay_type": "ADME, Microsome", "in_short": "as §2"}, "[16]": {"test_system": "Mus musculus", "test": "Ex vivo inhibition of brain 11-beta-HSD1 in DIO mouse at 30 mg/kg, po after 16 hrs", "assay_type": "functional", "in_short": "as §1"}, "[17]": {"test": "Half life in mouse at 10 mg/kg, iv", "assay_type": "ADME, organism-based", "set-up": "dose 10 mg/kg, route intravenous", "details": "in vivo"}, "[18]": {"test": "AUC in monkey at 2.5 mg/kg, po", "assay_type": "ADME, organism-based, Macaca mulatta", "set-up": "dose 2.5 mg/kg, route oral", "details": "rhesus monkey, plasma"}, "[19]": {"test_system": "Mus musculus", "test": "Ex vivo inhibition of fat 11-beta-HSD1 in DIO mouse at 30 mg/kg, po after 7 hrs", "assay_type": "functional", "in_short": "as §1"}, "[20]": {"test": "Volume of distribution at terminal phase in monkey at 2.5 mg/kg", "assay_type": "ADME, organism-based, Macaca mulatta", "set-up": "dose 2.5 mg/kg", "details": "rhesus monkey, in vivo, read-out: Vbeta"}, "[21]": {"test_system": "Mus musculus", "test": "Ex vivo inhibition of fat 11-beta-HSD1 in DIO mouse at 30 mg/kg, po after 1 hr", "assay_type": "functional", "in_short": "as §1"}, "[22]": {"target": "T1, 11-beta-hydroxysteroid dehydrogenase type 2 (Mus musculus, UniProt P51661)", "T1 sequence (P51661 whole entry)": "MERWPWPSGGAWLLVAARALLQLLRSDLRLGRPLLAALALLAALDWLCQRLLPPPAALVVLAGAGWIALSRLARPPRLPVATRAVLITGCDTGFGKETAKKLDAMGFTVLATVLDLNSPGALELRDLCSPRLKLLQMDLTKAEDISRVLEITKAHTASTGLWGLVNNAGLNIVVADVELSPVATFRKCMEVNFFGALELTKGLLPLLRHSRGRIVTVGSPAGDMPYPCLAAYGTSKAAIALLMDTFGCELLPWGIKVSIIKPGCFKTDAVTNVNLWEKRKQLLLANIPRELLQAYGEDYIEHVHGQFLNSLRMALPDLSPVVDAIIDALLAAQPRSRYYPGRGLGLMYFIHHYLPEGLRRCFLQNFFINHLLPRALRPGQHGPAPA", "test": "Inhibition of mouse HSD2 assessed as interconversion of cortisone to cortisol", "in_short": "(§3)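 Enzyme inhibition measured as blocking the interconversion between cortisone and cortisol by mouse HSD1 (reported as Ki) or mouse HSD2 (reported as IC50); values are means of at least two experiments.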"}, "[23]": {"test": "Plasma clearance in mouse at 10 mg/kg, iv", "assay_type": "ADME, organism-based", "set-up": "dose 10 mg/kg, route intravenous"}, "[24]": {"test": "AUC in mouse at 10 mg/kg, po", "assay_type": "ADME, organism-based", "set-up": "dose 10 mg/kg, route oral", "details": "plasma"}, "[25]": {"test": "Volume of distribution at steady state in monkey at 2.5 mg/kg", "assay_type": "ADME, organism-based, Macaca mulatta", "set-up": "dose 2.5 mg/kg", "details": "rhesus monkey, in vivo, read-out: Vdss"}, "[26]": {"test_system": "Mus musculus", "test": "Ex vivo inhibition of fat 11-beta-HSD1 in DIO mouse at 30 mg/kg, po after 16 hrs", "assay_type": "functional", "in_short": "as §1"}, "[27]": {"test": "Plasma clearance in monkey at 2.5 mg/kg, iv", "assay_type": "ADME, organism-based, Macaca mulatta", "set-up": "dose 2.5 mg/kg, route intravenous", "details": "rhesus monkey"}, "[28]": {"test": "Metabolic stability in mouse liver microsomes assessed as intrinsic clearance", "assay_type": "ADME, Microsome", "in_short": "as §2"}, "[29]": {"target": "11-beta-hydroxysteroid dehydrogenase 1 (Mus musculus, UniProt P50172)", "sequence (P50172 whole entry)": "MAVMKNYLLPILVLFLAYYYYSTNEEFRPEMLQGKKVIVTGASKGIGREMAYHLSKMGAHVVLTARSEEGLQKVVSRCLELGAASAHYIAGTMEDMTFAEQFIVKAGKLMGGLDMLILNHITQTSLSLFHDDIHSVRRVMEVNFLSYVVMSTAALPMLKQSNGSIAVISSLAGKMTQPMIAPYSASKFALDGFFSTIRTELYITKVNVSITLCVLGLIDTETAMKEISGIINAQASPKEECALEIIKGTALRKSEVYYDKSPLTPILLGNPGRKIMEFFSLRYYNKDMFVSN", "test": "Inhibition of mouse HSD1 assessed as interconversion of cortisone to cortisol", "in_short": "as §3"}}, "note": "pIC50, pKi: −log10 of the molar value."}
{"smiles": "CC(C)(Oc1ccc(F)cc1Cl)C(=O)N[C@H]1C2CC3CC1C[C@](S(C)(=O)=O)(C3)C2", "values": [{"measurement": "inhibition in vivo at 30 mg/kg", "setting": "[1]", "value": 95, "unit": "%"}, {"measurement": "half-life", "setting": "[2]", "value": 5.1, "unit": "h"}, {"measurement": "inhibition in vivo at 30 mg/kg", "setting": "[3]", "value": 90, "unit": "%"}, {"measurement": "CLint scaled", "setting": "[4]", "value": 25, "unit": "mL/min/kg"}, {"measurement": "Vd", "setting": "[5]", "value": 1.5, "unit": "L/kg"}, {"measurement": "remaining at 0.5 h", "setting": "[6]", "value": 57, "unit": "%"}, {"measurement": "inhibition in vivo at 30 mg/kg", "setting": "[7]", "value": 89, "unit": "%"}, {"measurement": "CLint scaled", "setting": "[8]", "value": 3.33, "unit": "mL/min/kg"}, {"measurement": "inhibition in vivo at 30 mg/kg", "setting": "[9]", "value": 90, "unit": "%"}, {"measurement": "CLint scaled", "setting": "[10]", "value": 1.67, "unit": "mL/min/kg"}, {"measurement": "bioavailability", "setting": "[11]", "value": 109, "unit": "%"}, {"measurement": "Vd", "setting": "[12]", "value": 1.7, "unit": "L/kg"}, {"measurement": "inhibition in vivo at 30 mg/kg", "setting": "[13]", "value": 95, "unit": "%"}, {"measurement": "bioavailability", "setting": "[14]", "value": 100, "unit": "%"}, {"measurement": "CLint scaled", "setting": "[15]", "value": 26.7, "unit": "mL/min/kg"}, {"measurement": "inhibition in vivo at 30 mg/kg", "setting": "[16]", "value": 77, "unit": "%"}, {"measurement": "half-life", "setting": "[17]", "value": 1, "unit": "h"}, {"measurement": "AUC", "setting": "[18]", "value": 6810, "unit": "ng·h/mL"}, {"measurement": "inhibition in vivo at 30 mg/kg", "setting": "[19]", "value": 93, "unit": "%"}, {"measurement": "Vd", "setting": "[20]", "value": 3.1, "unit": "L/kg"}, {"measurement": "inhibition in vivo at 30 mg/kg", "setting": "[21]", "value": 87, "unit": "%"}, {"measurement": "pIC50", "setting": "[22]", "value": "< 4.00"}, {"measurement": "clearance", "setting": "[23]", "value": 18.3, "unit": "mL/min/kg"}, {"measurement": "AUC", "setting": "[24]", "value": 8900, "unit": "ng·h/mL"}, {"measurement": "Vd", "setting": "[25]", "value": 2.7, "unit": "L/kg"}, {"measurement": "inhibition in vivo at 30 mg/kg", "setting": "[26]", "value": 86, "unit": "%"}, {"measurement": "clearance", "setting": "[27]", "value": 6.67, "unit": "mL/min/kg"}, {"measurement": "CLint scaled", "setting": "[28]", "value": 100, "unit": "mL/min/kg"}, {"measurement": "pKi", "setting": "[29]", "value": 8.40}]}
